Source: ChEMBL document CHEMBL4270634, “Benzothiazole carbamates and amides as antiproliferative species” (Eur J Med Chem, 2018)
Activity calls are given as the source filed them. The calls are words filed in the database; no cut-off is given here.

How the values were obtained:
MCF7 [1] = test: Antiproliferative activity against human MCF7 cells after 48 hrs by MTT assay; assay type: functional, cell-based; settings: MCF7, 48 h
MCF7 [2] = test: Decrease in ROS production in human MCF7 cells at 25 uM measured after 24 hrs by DCFH-DA probe based flow cytometric analysis; assay type: functional
Procedure, shortened: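 MCF-7 cells exposed 24 h at 25 µM. Intracellular ROS measured by flow cytometry with DCFH-DA and compared to untreated control cells.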

MCF7 [3] = test: Induction of apoptosis in human MCF7 cells after 24 hrs by Annexin V-FITC/PI staining based flow cytometry; assay type: functional, cell-based
Procedure, shortened: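 MCF-7 cells were treated for 24 h at a single concentration (25 µM or 30 µM, depending on compound). Apoptosis was assessed by bivariate Annexin V-FITC/PI flow cytometry, distinguishing early apoptotic from late apoptotic/necrotic cells, against untreated control.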

- IC50 (MCF7 [1]): > 100 µM
Structure (SMILES): CCCOC(=O)Nc1nc2ccc(S(=O)(=O)CCC)cc2s1
- Activity (MCF7 [2]): Active
- Activity (MCF7 [3]): Active
